≈ marks a conversion by molar mass, not a printed value.
Key:
Giardia intestinalis [1] = test: Cyst formation in Giardia lamblia WB6 at 10 uM relative to control; conditions: Giardia duodenalis
Giardia intestinalis [2] = test: Antiprotozoal activity against Giardia lamblia WB6 trophozoites after 48 hrs; type: functional; conditions: Giardia duodenalis, WB6, 48 h
How it was run: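 Trophozoites of strain WB-6 cultured anaerobically 48 h with 2-fold serial drug dilutions, triplicate wells; viability read by XTT reagent.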

[3] = Toxicity in MDBK cells; type: cell-based; conditions: Bos taurus

## O=c1ccn(C[C@@H]2O[C@H](COP(=O)(O)CCCN3C[C@H](O)[C@@H](O)C3)[C@@H](O)[C@H]2O)c(=O)[nH]1
Giardia intestinalis [1]
  level, % of control at 10 µM: 22.9%
Giardia intestinalis [2]
  MIC: 20 µM (≈ 9.31 µg/mL)
[3]
  EC50: > 250 µM

## O=c1ccn(C[C@@H]2O[C@H](COP(=O)(O)CN3C[C@@H](O)[C@H](O)C3)[C@@H](O)[C@H]2O)c(=O)[nH]1
Giardia intestinalis [2]
  MIC: > 20 µM
[3]
  EC50: > 250 µM

## CCOP(=O)(CCNCCOC(C)=O)OCC
Giardia intestinalis [2]
  MIC: > 20 µM
[3]
  EC50: > 250 µM

## NCP(=O)(O)OC[C@H]1O[C@@H](n2ccc(=O)[nH]c2=O)[C@H](O)[C@@H]1O
Giardia intestinalis [1]
  level, % of control at 10 µM: 34.4%
Giardia intestinalis [2]
  MIC: > 20 µM
[3]
  EC50: > 250 µM

## CCOP(=O)(CCN(CCOC(C)=O)CCOC(C)=O)OCC
Giardia intestinalis [2]
  MIC: > 20 µM
[3]
  EC50: > 250 µM

## O=c1ccn(C[C@@H]2O[C@H](COP(=O)(O)CCN(CCO)CCO)[C@@H](O)[C@H]2O)c(=O)[nH]1
Giardia intestinalis [1]
  level, % of control at 10 µM: 72.2%
Giardia intestinalis [2]
  MIC: > 10 µM
[3]
  EC50: > 250 µM

## CC(=O)OCCN(CCOC(C)=O)CCP(=O)(O)OC[C@H]1O[C@@H](Cn2ccc(=O)[nH]c2=O)[C@H](O)[C@@H]1O
Giardia intestinalis [1]
  level, % of control at 10 µM: 27.4%
Giardia intestinalis [2]
  MIC: > 10 µM
[3]
  EC50: > 250 µM

## O=c1ccn(C[C@@H]2O[C@H](COP(=O)(O)CCN3CCCC3)[C@@H](O)[C@H]2O)c(=O)[nH]1
Giardia intestinalis [2]
  MIC: > 20 µM
[3]
  EC50: > 250 µM

## CC(=O)OCCN(CCO)CCP(=O)(O)OC[C@H]1O[C@@H](Cn2ccc(=O)[nH]c2=O)[C@H](O)[C@@H]1O
Giardia intestinalis [1]
  level, % of control at 10 µM: 35.6%
Giardia intestinalis [2]
  MIC: > 10 µM
[3]
  EC50: > 250 µM

## O=C1[C@@H](O)[C@H](O)C(=O)N1CCP(=O)(O)OC[C@H]1O[C@@H](Cn2ccc(=O)[nH]c2=O)[C@H](O)[C@@H]1O
Giardia intestinalis [1]
  level, % of control at 10 µM: 28.7%
Giardia intestinalis [2]
  MIC: > 20 µM
[3]
  EC50: > 250 µM

## NCCP(=O)(O)OC[C@H]1O[C@@H](n2ccc(=O)[nH]c2=O)[C@H](O)[C@@H]1O
Giardia intestinalis [1]
  level, % of control at 10 µM: 14.9%
Giardia intestinalis [2]
  MIC: > 10 µM
[3]
  EC50: > 250 µM

## O=c1ccn(C[C@@H]2O[C@H](COP(=O)(O)COCCN3C[C@@H](O)[C@H](O)C3)[C@@H](O)[C@H]2O)c(=O)[nH]1
Giardia intestinalis [1]
  level, % of control at 10 µM: 17.2%
Giardia intestinalis [2]
  MIC: 20 µM (≈ 9.63 µg/mL)
[3]
  EC50: > 250 µM

## O=c1ccn(C[C@@H]2O[C@H](COP(=O)(O)CCNCCO)[C@@H](O)[C@H]2O)c(=O)[nH]1
Giardia intestinalis [2]
  MIC: > 20 µM
[3]
  EC50: > 250 µM

## O=c1ccn(C[C@@H]2O[C@H](COP(=O)(O)CCN3C[C@H](O)[C@@H](O)C3)[C@@H](O)[C@H]2O)c(=O)[nH]1
Giardia intestinalis [1]
  level, % of control at 10 µM: 5.73%
Giardia intestinalis [2]
  MIC: 0.48 µM (≈ 0.217 µg/mL)
[3]
  EC50: > 250 µM

Source: ChEMBL document CHEMBL1147902, “Phosphonoxins: rational design and discovery of a potent nucleotide anti-Giardia agent” (Bioorg Med Chem Lett, 2007)
